Measured values from ChEMBL document CHEMBL1153905, “Functionalized 3-benzylidene-indolin-2-ones: inducers of NAD(P)H-quinone oxidoreductase 1 (NQO1) with antiproliferative activity” (Bioorg Med Chem, 2009).

How the values were obtained:
[1] = Cytotoxicity against mouse Hepa-1c1c7 cells after 48 hrs by MTT assay; format: cell-based; conditions: hepa-1c1c7, 48 h
Method in brief: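 Murine hepatoma cells in α-MEM with 10% heat- and charcoal-treated fetal calf serum, passages 6–17; MTT read-out as for the cancer lines but with 48 h compound exposure. Highest concentration tested 25 µM. IC50 from survival-versus-concentration curve; mean and SD, n = 3.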

CYP1A1 [2] = target: T1, CYP1A1 (Mus musculus, UniProt P00184); assay: Induction of CYP1A1 activity in mouse Hepa-1c1c7 cells assessed as induction ratio at 50 nM after 48 hrs by EROD assay relative to control; format: ADME, cell-based
T1 sequence (P00184 whole entry): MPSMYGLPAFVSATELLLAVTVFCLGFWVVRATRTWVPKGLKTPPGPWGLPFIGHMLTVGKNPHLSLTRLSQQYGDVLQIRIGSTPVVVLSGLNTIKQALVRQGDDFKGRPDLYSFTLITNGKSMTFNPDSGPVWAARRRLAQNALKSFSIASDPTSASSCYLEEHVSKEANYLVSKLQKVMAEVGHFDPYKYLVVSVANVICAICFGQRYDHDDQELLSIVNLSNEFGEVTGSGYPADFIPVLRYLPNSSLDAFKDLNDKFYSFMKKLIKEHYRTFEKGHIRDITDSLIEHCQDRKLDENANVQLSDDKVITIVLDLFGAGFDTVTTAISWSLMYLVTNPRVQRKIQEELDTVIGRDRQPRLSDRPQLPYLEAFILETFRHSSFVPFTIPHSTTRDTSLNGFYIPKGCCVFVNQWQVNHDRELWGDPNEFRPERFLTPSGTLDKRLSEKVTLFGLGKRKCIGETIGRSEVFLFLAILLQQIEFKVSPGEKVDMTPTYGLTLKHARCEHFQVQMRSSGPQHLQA
Method in brief: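 Hepa1c1c7 cells were seeded at 10,000 per well and grown 24 h. They were then exposed 48 h to compound (final DMSO 0.5% v/v) at about 4 × the NQO1 CD. After a PBS wash, cells got 5 µM 7-ethoxyresorufin plus 2 mM salicylamide in medium, 37 °C, 40 min. Resorufin was read at ex 530/em 590 nm, corrected for compound fluorescence. Ratio = (F treated − blank)/(F DMSO control − blank); mean ± SD, n = 3.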

[3] = target: NAD(P)H dehydrogenase [quinone] 1 (Mus musculus) (UniProt Q64669); assay: Induction of NQO1 activity in mouse Hepa-1c1c7 cells assessed as induction ratio at 50 nM after 48 hrs by MTT assay relative to control; format: cell-based
Method in brief: (§1)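 Hepa1c1c7 cells, 10,000 per well, 24 h, were then treated 48 h (DMSO ≤0.5%). Digitonin/EDTA lysates were assayed for menadione-dependent MTT-formazan formation using a G6P/G6PDH NADPH-generating mix with FAD at pH 7.4. The reaction ran 5 min, was stopped with dicoumarol, and read at A590. Degree of induction = (A test − blank)/(A control − blank). Ratios were read off the induction–concentration plot at the EROD test concentration.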

[4] = Ratio of induction of NQO1 activity to induction of CYP1 activity in mouse Hepa-1c1c7 cells at 50 nM after 48 hrs
CYP1A1 [5] = target: T1, CYP1A1; assay: Induction of CYP1A1 activity in mouse Hepa-1c1c7 cells assessed as induction ratio at 0.01 uM after 48 hrs by EROD assay relative to control; format: ADME, cell-based
[6] = target: NAD(P)H dehydrogenase [quinone] 1 (Mus musculus) (UniProt Q64669); assay: Induction of NQO1 activity in mouse Hepa-1c1c7 cells assessed as induction ratio at 0.01 uM after 48 hrs by MTT assay relative to control; format: cell-based; method in brief: as §1
[7] = target: NAD(P)H dehydrogenase [quinone] 1 (Mus musculus) (UniProt Q64669); assay: Induction of NQO1 activity in mouse Hepa-1c1c7 cells assessed as drug level required to double basal enzyme activity after 48 hrs by MTT assay; format: cell-based
Method in brief: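 Hepa1c1c7 cells were grown in α-MEM with charcoal-treated FCS, 10,000 per well, 24 h. Compound was given 48 h (DMSO ≤0.5%) over a 10–100-fold range below cytotoxic levels, up to 25 µM. Cells were lysed with digitonin/EDTA. NQO1 was assayed by menadione-driven MTT reduction (G6P/G6PDH/NADP, FAD, Tris pH 7.4), quenched with dicoumarol, A590. CD is the concentration doubling basal activity, taken from the induction–concentration plot; mean ± SD, n = 3.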

[8] = Ratio of induction of NQO1 activity to induction of CYP1A1 activity in mouse Hepa-1c1c7 cells at 0.01 uM after 48 hrs

Sequence of NAD(P)H dehydrogenase [quinone] 1 (Mus musculus) (Q64669 whole entry): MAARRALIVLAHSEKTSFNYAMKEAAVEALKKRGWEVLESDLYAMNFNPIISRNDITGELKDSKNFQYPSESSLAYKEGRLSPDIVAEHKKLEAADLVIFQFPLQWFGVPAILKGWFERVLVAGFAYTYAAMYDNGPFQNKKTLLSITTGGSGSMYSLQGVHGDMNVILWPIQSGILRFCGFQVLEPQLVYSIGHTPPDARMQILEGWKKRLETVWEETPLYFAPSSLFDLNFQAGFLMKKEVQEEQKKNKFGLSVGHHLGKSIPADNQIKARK

Compound	IC50 [1] [µM]	fold induction at 48 h, 0.05 µM (CYP1A1 [2])	Ratio [3]	Ratio [4]	fold induction at 48 h, 0.01 µM (CYP1A1 [5])	Ratio [6]	CD [7] [µM]	Ratio [8]
O=C1Nc2ccccc2/C1=C1\C(=O)Nc2cc(Cl)ccc21	> 25	2.09	2.88	1.38				
O=c1cc(-c2ccccc2)oc2ccc3ccccc3c12 [BETA-NAPHTHOFLAVONE]					1.13	1.83	0.028	1.62
